Assay results gathered from unrelated publications.
Target: Serine/threonine-protein kinase PknB (pknB, Mycobacterium tuberculosis, UniProt P9WI81)

With `C[C@@H]1CCN(c2nccc(-c3cnn4ncccc34)n2)C1` the remaining binding was 100% (binding; 1 µM).
`CCN1CCN(Cc2ccc(C(=O)Nc3ccc(C)c(Oc4ccc5c(c4)CC(=O)N5)c3)cc2C(F)(F)F)CC1` has a remaining binding of 100% (binding; competition with immobilised ligand; 1 µM).
The remaining binding of `CC1=C(C#N)C(c2ccc3c(c2)c(NC(=O)c2ccccc2C)nn3C)C(C#N)=C(C)N1` is reported as 97% (cell-free assay; competition with immobilised ligand; 1 µM).
`O=C(Nc1c[nH]nc1C(=O)NC1CCNCC1)c1cc(F)cc(F)c1` gave a remaining binding of 100% (binding; competition with immobilised ligand; 1 µM).
`COc1ccnn2ncc(-c3ccnc(N(C)C)n3)c12` has a remaining binding of 100% (binding; 1 µM).
For `CNC(=O)Nc1ccc2c(c1)[C@@]1(CC2)OC(=O)N(CC(=O)N(Cc2ccc(F)cc2)[C@@H](C)C(F)(F)F)C1=O`, the remaining binding was 84% (cell-free assay; competition with immobilised ligand; 1 µM).
The remaining binding of `c1cncc(-c2cccc(Nc3nccc(NC4CCCCC4)n3)c2)c1` is reported as 89% (binding; competition with immobilised ligand; 10 µM).
For `COc1ccc2c(c1)O[C@@H](c1ccc(OC)c(OC)c1)C[C@H]2NC(=O)C1(c2ccc3c(c2)OC(F)(F)O3)CC1`, the remaining binding was 85% (cell-free assay; competition with immobilised ligand; 1 µM).
`F[C@@H]1CCN(c2nccc(-c3cnn4ncccc34)n2)C1` gave a remaining binding of 100% (binding; 1 µM).
The remaining binding of `C[C@@H](c1ccc(-n2cnc3c(N)ncnc32)cc1)N1CCc2nn(C)c(Cc3ccccc3)c2C1=O` is reported as 96% (binding; competition with immobilised ligand; 0.1 µM).
`CN(CCCC(F)(F)F)c1nccc(-c2cnn3ncccc23)n1` has a remaining binding of 89% (binding; 1 µM).
With `CS(=O)(=O)N1CCCC(NC(=O)[C@H](CCC2CCCCC2)NC(=O)c2ccc(CNc3ncnc4c3nnn4-c3ccccc3)cc2)C1` (stereo partly drawn) the remaining binding was 90% (cell-free assay; competition with immobilised ligand; 0.1 µM).
The remaining binding of `Nc1ncc2c(n1)-c1c([nH]c3ccc(C#CC4CC4)cc13)CCCC2` is reported as 90% (binding; competition with immobilised ligand; 1 µM).
For `N[C@@H]1CCN(c2nccc(-c3cnn4ncccc34)n2)C1`, the remaining binding was 100% (binding; 1 µM).
`COc1cnc(Nc2cccc(S(N)(=O)=O)c2)nc1N1CCN(c2ccccc2)CC1` gave a remaining binding of 99% (binding; competition with immobilised ligand; 1 µM).
